{"data": "Measured values gathered from unrelated publications", "cell line": "HeLa", "read-out": "cell growth or viability", "note": "Lines come from different studies, so protocols differ."}
{"SMILES": "Fc1ccc(Oc2ccc(Nc3ccc4ncc(OCC5CCNCC5)nc4c3)cc2)cc1", "test": "XTT", "setting": "7 days", "measurement": "EC50", "value": "> 30 µM"}
{"SMILES": "CC[C@H](CC[C@@H](C)[C@H]1CC[C@H]2[C@@H]3CC=C4C[C@@H](O)CC[C@]4(C)[C@H]3CC[C@]12C)C(C)C", "test": "MTT", "setting": "48 h", "measurement": "CC50", "value": "> 100 µg/mL"}
{"SMILES": "CC(C)n1ncc2c(C(=O)NCC3(C)CNC3)cc(C3CC3)nc21", "test": "neutral red", "setting": "0.33 µM", "measurement": "viability", "value": "101%"}
{"SMILES": "c1cc(-c2cc3ncc(OCC4CCNCC4)nc3cc2-c2cccc(N3CCCCC3)c2)cc(N2CCCCC2)c1", "test": "XTT", "setting": "7 days", "measurement": "EC50", "value": "24.2 µM"}
{"SMILES": "CCn1c(=O)c(-c2cc[nH]n2)cc2c(C)nc(N)nc21", "test": "MTT", "measurement": "CC50", "value": "13.6 µM"}
{"SMILES": "c1cc(N2CCCC2)ccc1-c1cc2ncc(OCC3CCNCC3)nc2cc1-c1ccc(N2CCCC2)cc1", "test": "XTT", "setting": "7 days", "measurement": "EC50", "value": "> 30 µM"}
{"SMILES": "CCN(CC)CCCC(C)Nc1ccnc2cc(Cl)ccc12 (stereo not drawn)", "test": "MTT", "setting": "48 h", "measurement": "CC50", "value": "> 100 µg/mL"}
{"SMILES": "Nc1nc2c(ncn2COCCO)c(=O)[nH]1", "test": "MTT", "setting": "48 h", "measurement": "CC50", "value": "355 µM"}
{"SMILES": "NC(=O)c1ncn([C@@H]2O[C@H](CO)[C@@H](O)[C@H]2O)n1", "test": "MTT", "measurement": "CC50", "value": "115 µM"}
